Assays:
Format in all cases: functional
SK-MEL-5 = experiment: Anticancer activity against human SK-MEL-5 cells
Summary of the method: (§1)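 NCI 60-cell human tumour panel (leukemia, lung, colon, CNS, melanoma, ovarian, renal, prostate, breast). A first-stage single-dose screen at 10 µM was run. Compounds giving over 60% growth inhibition in at least eight lines went on to a five-dose response. Effect was plotted against log10 molar concentration per line. GI50 is the concentration giving 50% reduction in net protein increase versus control cells. LC50 is the concentration lethal to 50% of cells.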

COLO 205 = experiment: Anticancer activity against human COLO205 cells; summary of the method: as §1
UO-31 = experiment: Anticancer activity against human UO31 cells
Summary of the method: (§2)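 NCI 60-cell-line panel. A single-dose (10 µM) prescreen was run first. Compounds giving over 60% growth inhibition in at least eight lines then went to five-dose response studies. Dose-response curves of effect versus log10 concentration. GI50 is the molar concentration giving a 50% reduction in net protein increase versus control cells. LC50 is the concentration lethal to 50% of cells.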

NCI-H226 = experiment: Anticancer activity against human NCI-H226 cells; summary of the method: as §1
SK-OV-3 = experiment: Anticancer activity against human SKOV3 cells; summary of the method: as §1
EKVX = experiment: Anticancer activity against human EKVX cells; summary of the method: as §1
TK-10 = experiment: Anticancer activity against human TK10 cells; summary of the method: as §2
KM12 = experiment: Anticancer activity against human KM12 cells; summary of the method: as §1
M14 = experiment: Anticancer activity against human M14 cells; summary of the method: as §1
SW-620 = experiment: Anticancer activity against human SW620 cells; summary of the method: as §2
OVCAR-8 = experiment: Anticancer activity against human OVCAR8 cells; summary of the method: as §1
HOP-92 = experiment: Anticancer activity against human HOP92 cells
Summary of the method: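 NCI 60-cell human tumour panel screen that includes non-small cell lung lines. The first stage used a single 10 µM dose. Compounds reaching more than 60% growth inhibition in at least eight lines went on to five-dose response testing. GI50 and LC50 came from curves of effect against log10 molar concentration. GI50 is the concentration giving a 50% reduction in net protein increase versus control cells.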

MDA-MB-435 = experiment: Anticancer activity against human MDA-MB-435 cells; summary of the method: as §1
BT-549 = experiment: Anticancer activity against human BT549 cells; summary of the method: as §1
OVCAR-5 = experiment: Anticancer activity against human OVCAR5 cells; summary of the method: as §1
CAKI-1 = experiment: Anticancer activity against human Caki1 cells; summary of the method: as §1
MDA-MB-468 = experiment: Anticancer activity against human MDA-MB-468 cells; summary of the method: as §1
HCT-15 = experiment: Anticancer activity against human HCT15 cells; summary of the method: as §1
OVCAR-4 = experiment: Anticancer activity against human OVCAR4 cells; summary of the method: as §1
[1] = Anticancer activity against human Hs 578T cells; summary of the method: as §1
SF-268 = experiment: Anticancer activity against human SF268 cells; summary of the method: as §1
T47D = experiment: Anticancer activity against human T47D cells; summary of the method: as §2
MOLT-4 = experiment: Anticancer activity against human MOLT4 cells; summary of the method: as §1
SNB-19 = experiment: Anticancer activity against human SNB19 cells; summary of the method: as §1
UACC-257 = experiment: Anticancer activity against human UACC257 cells; summary of the method: as §2
RXF 393 = experiment: Anticancer activity against human RXF393 cells; summary of the method: as §1
DU-145 = experiment: Anticancer activity against human DU145 cells; summary of the method: as §1
NCI-H460 = experiment: Anticancer activity against human NCI-H460 cells; summary of the method: as §1
A498 = experiment: Anticancer activity against human A498 cells; summary of the method: as §1
ACHN = experiment: Anticancer activity against human ACHN cells; summary of the method: as §1
[2] = read-out: LC50 (the source's name)

## N=C1NC(=O)/C(=C/c2cn(Cc3ccc(F)cc3)c3ccc(Cl)cc23)S1
SK-MEL-5
  GI50: > 100 µM
SK-MEL-5; [2]
  CC50: > 100 µM
COLO 205
  GI50: > 100 µM
COLO 205; [2]
  CC50: > 100 µM
UO-31
  GI50: > 100 µM
UO-31; [2]
  CC50: > 100 µM
NCI-H226
  GI50: 80.7 µM
NCI-H226; [2]
  CC50: > 100 µM
SK-OV-3
  GI50: > 100 µM
SK-OV-3; [2]
  CC50: > 100 µM
EKVX
  GI50: > 100 µM
EKVX; [2]
  CC50: > 100 µM
TK-10
  GI50: 5.64 µM
TK-10; [2]
  CC50: > 100 µM
KM12
  GI50: 7.49 µM
KM12; [2]
  CC50: > 100 µM
M14
  GI50: 57.2 µM
M14; [2]
  CC50: > 100 µM
SW-620
  GI50: 38.3 µM
SW-620; [2]
  CC50: > 100 µM
OVCAR-8
  GI50: 0.019 µM
OVCAR-8; [2]
  CC50: > 100 µM
HOP-92
  GI50: > 100 µM
MDA-MB-435
  GI50: 32.4 µM
MDA-MB-435; [2]
  CC50: > 100 µM
BT-549
  GI50: 98.8 µM
BT-549; [2]
  CC50: > 100 µM
OVCAR-5
  GI50: > 100 µM
OVCAR-5; [2]
  CC50: > 100 µM
CAKI-1
  GI50: > 100 µM
CAKI-1; [2]
  CC50: > 100 µM
MDA-MB-468
  GI50: > 100 µM
MDA-MB-468; [2]
  CC50: > 100 µM
HCT-15
  GI50: > 100 µM
HCT-15; [2]
  CC50: > 100 µM
OVCAR-4
  GI50: 2.49 µM
OVCAR-4; [2]
  CC50: > 100 µM
[1]
  GI50: 3.67 µM
[1]; [2]
  CC50: > 100 µM
SF-268
  GI50: 32 µM
SF-268; [2]
  CC50: > 100 µM
T47D
  GI50: > 100 µM
T47D; [2]
  CC50: > 100 µM
MOLT-4
  GI50: > 100 µM
MOLT-4; [2]
  CC50: > 100 µM
SNB-19
  GI50: > 100 µM
SNB-19; [2]
  CC50: > 100 µM
UACC-257
  GI50: 0.013 µM
UACC-257; [2]
  CC50: 0.3 µM
RXF 393
  GI50: 1.62 µM
RXF 393; [2]
  CC50: > 100 µM
DU-145
  GI50: 5.24 µM
DU-145; [2]
  CC50: > 100 µM
NCI-H460
  GI50: > 100 µM
NCI-H460; [2]
  CC50: > 100 µM
A498
  GI50: 31.5 µM
A498; [2]
  CC50: > 100 µM
ACHN
  GI50: > 100 µM
ACHN; [2]
  CC50: > 100 µM

From ChEMBL document CHEMBL1681666, “Synthesis and in vitro screening of novel N-benzyl aplysinopsin analogs as potential anticancer agents” (2011)
